Assay results taken from ChEMBL document CHEMBL3813670, “Unique Polybrominated Hydrocarbons from the Australian Endemic Red Alga Ptilonia australasica” (J Nat Prod, 2016).
Active and inactive are the calls of the source. No cut-off for these calls is given here.

How the values were obtained:
[1] = Cell cycle arrest in human PC3 cells assessed as accumulation at S phase at 0.13 uM after 24 hrs by propidium iodide staining based flow cytometry (reference value: 25.8 +/- 0.7%); assay type: functional; conditions: PC-3
Method in brief: (§1)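 PC3 cells exposed to compound at various concentrations for 24 h, then harvested, rinsed in ice-cold PBS and fixed in 70% alcohol at −20 °C for 16 h. After a second cold PBS wash, cells were held 20 min at room temperature in 1 mL containing 0.1% Triton X-100, 0.2 mg RNase A and 2 μL PI (1 mg/mL). DNA content was read by flow cytometry.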

[2] = Cell cycle arrest in human PC3 cells assessed as accumulation at S phase at 0.4 uM after 24 hrs by propidium iodide staining based flow cytometry (reference value: 15.3 to 25.8%); assay type: functional; conditions: PC-3; method in brief: as §1
[3] = Cell cycle arrest in human PC3 cells assessed as accumulation at G0/G1 phase at 0.13 uM after 24 hrs by propidium iodide staining based flow cytometry (reference value: 55.6 +/- 1.4%); assay type: functional; conditions: PC-3; method in brief: as §1
[4] = Cytotoxicity against human PC3 cells assessed as growth inhibition after 72 hrs by Alamar blue assay; assay type: functional, cell-based; conditions: PC-3, 72 h
[5] = Cell cycle arrest in human PC3 cells assessed as accumulation at G0/G1 phase at 0.4 uM after 24 hrs by propidium iodide staining based flow cytometry (reference value: 55.6 to 62.5%); assay type: functional; conditions: PC-3; method in brief: as §1
[6] = Cell cycle arrest in human PC3 cells assessed as accumulation at G0/G1 phase at 0.04 uM after 24 hrs by propidium iodide staining based flow cytometry (reference value: 55.6 +/- 1.4%); assay type: functional; conditions: PC-3; method in brief: as §1
[7] = Cell cycle arrest in human PC3 cells assessed as accumulation at G2/M phase at 0.04 uM after 24 hrs by propidium iodide staining based flow cytometry (reference value: 18.7 +/- 0.7%); assay type: functional; conditions: PC-3; method in brief: as §1
[8] = Cell cycle arrest in human PC3 cells assessed as accumulation at S phase at 0.04 uM after 24 hrs by propidium iodide staining based flow cytometry (reference value: 25.8 +/- 0.7%); assay type: functional; conditions: PC-3; method in brief: as §1
[9] = Cell cycle arrest in human PC3 cells assessed as accumulation at G2/M phase at 0.13 uM after 24 hrs by propidium iodide staining based flow cytometry (reference value: 18.7 +/- 0.7%); assay type: functional; conditions: PC-3; method in brief: as §1
[10] = Cell cycle arrest in human PC3 cells assessed as accumulation at G2/M phase at 0.4 uM after 24 hrs by propidium iodide staining based flow cytometry (reference value: 18.7 to 22.2%); assay type: functional; conditions: PC-3; method in brief: as §1
[11] = Cell cycle arrest in human PC3 cells assessed as accumulation at G0/G1 phase at 1.3 uM after 24 hrs by propidium iodide staining based flow cytometry (reference value: 62.5 +/- […]%); assay type: functional; conditions: PC-3
[12] = Cell cycle arrest in human PC3 cells assessed as accumulation at G0/G1 phase at 4 uM after 24 hrs by propidium iodide staining based flow cytometry (reference value: 62.5 +/- […]%); assay type: functional; conditions: PC-3
[13] = Cell cycle arrest in human PC3 cells assessed as accumulation at S phase at 4 uM after 24 hrs by propidium iodide staining based flow cytometry (reference value: 15.3 +/- 3.1%); assay type: functional; conditions: PC-3; method in brief: as §1
[14] = Cell cycle arrest in human PC3 cells assessed as accumulation at G2/M phase at 1.3 uM after 24 hrs by propidium iodide staining based flow cytometry (reference value: 22.2 +/- 0.4%); assay type: functional; conditions: PC-3; method in brief: as §1
[15] = Cell cycle arrest in human PC3 cells assessed as accumulation at G2/M phase at 4 uM after 24 hrs by propidium iodide staining based flow cytometry (reference value: 22.2 +/- 0.4%); assay type: functional; conditions: PC-3; method in brief: as §1
[16] = Cell cycle arrest in human PC3 cells assessed as accumulation at S phase at 1.3 uM after 24 hrs by propidium iodide staining based flow cytometry (reference value: 15.3 +/- 3.1%); assay type: functional; conditions: PC-3; method in brief: as §1
PC-3 = assay: Cytotoxicity against human PC3 cells assessed as growth inhibition at 80 uM after 72 hrs by Alamar blue assay; assay type: functional, cell-based

## CC[C@@]1(O)C(Br)=C(Br)C(=O)C1=C(Br)Br
[1]
  Activity: 13.8%
[2]
  Activity: 11.5%
[3]
  Activity: 75%
[4]
  IC50: 0.44 µM
[5]
  Activity: 88.4%
[6]
  Activity: 63.3%
[7]
  Activity: 13.6%
[8]
  Activity: 18.1%
[9]
  Activity: 11.2%
[10]
  Activity: 0.1%

## Cc1oc(C(Br)=C(Br)Br)cc(=O)c1O
[11]
  Activity: 72.7%
[12]
  Activity: 73.3%
[2]
  Activity: 18.2%
[13]
  Activity: 23.8%
[4]
  IC50: 10 µM
[5]
  Activity: 63.7%
[14]
  Activity: 5.8%
[15]
  Activity: 2.9%
[16]
  Activity: 21.5%
[10]
  Activity: 18.1%

## CC(=O)O[C@@H](C(Br)=C(Br)Br)C(Br)Br
PC-3
  inhibition: inactive

## CC(=O)O[C@H]1C(=O)[C@@]2(C)[C@H]([C@H](OC(=O)c3ccccc3)[C@]3(O)C[C@H](OC(=O)[C@H](O)[C@@H](NC(=O)c4ccccc4)c4ccccc4)C(C)=C1C3(C)C)[C@]1(OC(C)=O)CO[C@@H]1C[C@@H]2O [PACLITAXEL]
[4]
  IC50: 0.002 µM
